Assay outcomes from PubChem BioAssay.
Only some compounds are listed: those with a hit (about 1.5% of all), similar ones and a draw of the others.
CHT allo act – CHT positive allosteric modulators, primary screen, cell-based, membrane potential dye, choline EC20; High affinity choline transporter 1 (Homo sapiens), Q9GZV3; CHT-expressing cells; hits give high values; LV-AA mutant CHT in HEK293 cells; B-score at 10 µM; 310,000 tested, 0.49% active; AID 488977, 2010;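 active = initial fluorescence not abnormally high and integrated response B-score, plate-corrected, over 3 SD above library mean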
VLA-4 inh – inhibition in human VLA-4 binding assay, primary screen, VLA-4 allosteric modulator project, MLPCN library, flow cytometry, VLA-4 expressing cells; inhibition, % (about 7 µM as worked out from the volumes in the protocol); AID 2557, 2010; ligand binding flow cytometry; 330,000 tested, 0.2% active; in the data active = inhibition above about 50%
Target sequence (P13612 whole entry, looked up): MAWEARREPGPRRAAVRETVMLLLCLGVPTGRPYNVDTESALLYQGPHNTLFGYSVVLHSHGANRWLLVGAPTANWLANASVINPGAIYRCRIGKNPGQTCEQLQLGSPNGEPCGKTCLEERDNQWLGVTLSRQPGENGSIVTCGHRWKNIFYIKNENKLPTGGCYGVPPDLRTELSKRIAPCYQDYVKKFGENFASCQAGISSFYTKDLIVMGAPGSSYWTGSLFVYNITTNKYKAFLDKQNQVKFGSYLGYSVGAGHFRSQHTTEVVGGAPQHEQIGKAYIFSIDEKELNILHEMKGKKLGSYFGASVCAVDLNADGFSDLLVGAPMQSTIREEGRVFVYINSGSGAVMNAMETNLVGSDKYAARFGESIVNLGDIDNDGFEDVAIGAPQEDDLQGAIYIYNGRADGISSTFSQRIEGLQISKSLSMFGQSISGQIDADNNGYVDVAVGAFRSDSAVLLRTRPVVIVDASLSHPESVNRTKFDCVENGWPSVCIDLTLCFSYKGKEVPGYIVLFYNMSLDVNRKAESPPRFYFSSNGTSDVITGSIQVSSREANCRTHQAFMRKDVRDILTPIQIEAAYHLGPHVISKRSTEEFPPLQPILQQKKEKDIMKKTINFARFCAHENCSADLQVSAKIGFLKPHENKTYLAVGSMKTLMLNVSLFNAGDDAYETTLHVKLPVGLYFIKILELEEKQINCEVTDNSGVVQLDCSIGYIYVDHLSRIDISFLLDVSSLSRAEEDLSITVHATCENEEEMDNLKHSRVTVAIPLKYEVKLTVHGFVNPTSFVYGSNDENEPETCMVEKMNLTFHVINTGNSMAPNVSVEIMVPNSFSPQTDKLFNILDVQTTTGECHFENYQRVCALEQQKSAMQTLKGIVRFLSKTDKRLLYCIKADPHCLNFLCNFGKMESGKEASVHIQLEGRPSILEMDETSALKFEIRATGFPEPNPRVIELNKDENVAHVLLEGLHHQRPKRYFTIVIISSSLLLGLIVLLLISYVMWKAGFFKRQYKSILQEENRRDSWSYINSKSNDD
CHT block – inhibitors of human choline transporter CHT. High affinity choline transporter 1 (Homo sapiens), Q9GZV3. CHT-expressing cells, membrane potential dye, choline response; hits give low values. B-score at 10 µM. 310,000 tested, 0.86% active. AID 488975, 2010;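 active = B-score over 3 SD under the library average, and starting fluorescence ratio not unusually high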;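 note: choline stimulus applied at its EC90 after an EC20 pre-addition; B-score computed on integrated fluorescence ratio after choline addition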
T cell HTS – modulators of CD8 T cell-vesicle binding, primary screen, mouse 2C CD8+ T cells, flow cytometry; 2C CD8+ T cell-vesicle binding; hits give low values; response (vesicle binding), % at 7 µM; 330,000 tested, 0.068% active;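 active = response, share of CD8 T cells binding vesicles, and their 90th percentile fluorescence all below set limits, cut at about 80% in these data, passing the limit was not always enough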;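 note: values below 100% mean blocked vesicle binding to the CD8+ T cells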
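Assay system: 2C TCR transgenic mouse naive CD8+ T cells, MACS-purified | Read-out: CD8+ gate FL2 mean fluorescence as % of same-row positive control | Signal: High-throughput flow cytometry with anti-B7-1 and anti-CD8 staining | Timing: Binding step 1.5 h, 37 °C, antibody labelling 20 min, ice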
CHT block conf – CHT inhibitors, confirmation, cell-based, membrane potential dye, duplicate; CHT activity remaining % of control (hits give low values), % at 10 µM; CHT-expressing cells, choline membrane potential dye; LV-to-AA substituted CHT, HEK293 cells; shares compounds with CHT block; 2,400 tested, 70% active;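 active = choline transporter activity left, mean of duplicates at 10 µM, below buffer-only control mean minus 3 SD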;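 note: depolarization triggered by choline at its EC90 following an EC20 pre-addition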
HEK293 MPD ctr – membrane potential effects in parental HEK293, counter-screen for CHT inhibitor project, cell-based, membrane potential dye | 2,400 tested, 4% active | membrane potential ratio readout (active if shifted either direction beyond buffer ±3SD; no single direction) at 10 µM | choline response; active = decrease or increase beyond buffer ±3SD | shares compounds with CHT block;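 note: parental cells lack the transporter so any hit is non-specific; ratio is peak minus trough fluorescence over baseline after EC90 choline challenge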
Large screens that a line does not name were inactive (follow-up assays come after a bar, where shown).

O=C(NCC(c1cccnc1)N1CCN(c2ccccc2F)CC1)c1cccc(Cl)c1 (centres undefined)	CHT block -6.9 | CHT block conf inactive | HEK293 MPD ctr inactive
O=C(NC1CCCCCCC1)c1ccc(CNc2c(N3CCOCC3)c(=O)c2=O)cc1	CHT block -9.4 | CHT block conf 13% | HEK293 MPD ctr inactive
Cc1cc(OC(C)C(=O)NCC2CCC(C(=O)O)CC2)c2c(C)cc(=O)oc2c1 (centres undefined)	none
CN(C(=O)c1ccccc1Cl)C1CCCCC1	CHT block -6.7 | CHT block conf inactive | HEK293 MPD ctr inactive
Cc1ccc(NC(=O)C2CSC3(C)CCC(=O)N23)cc1S(=O)(=O)N1CCCCCC1 (centres undefined)	none (no result: CHT allo act, CHT block)
CN(CC(=O)Nc1ccc(F)cc1)C(=O)Cn1cnc2ccc([N+](=O)[O-])cc2c1=O	none (no result: CHT allo act, CHT block)
CC(=O)c1cccc(NC(=O)N2C3CCCC2CC(NC(=O)C2CC2)C3)c1 (centres undefined)	none
Cc1ccn2cc(-c3ccc(Br)cc3)nc2c1	none
COc1ccccc1OCCCOc1ccc(/C=C2\SC(=O)NC2=O)cc1OC	none
Cc1noc(C)c1CSc1nc2[nH]ncc2c(=O)n1-c1ccccc1	CHT block -5.5 | CHT block conf inactive | HEK293 MPD ctr inactive
CCC(C)NC(=S)Nc1ccc2nc(N3CCOCC3)cc(C)c2c1 (centres undefined)	none
NS(=O)(=O)c1ccc(CNc2ccc3ccccc3n2)cc1	CHT block -9.3 | CHT block conf 21% | HEK293 MPD ctr inactive
CCOC(=O)C1(CC2CCCCO2)CCN(Cc2c(C)cc(C)cc2-n2cccn2)CC1 (centres undefined)	none
O=C(Nc1ccc(F)c(Cl)c1)c1cccnc1	CHT block -6.1 | CHT block conf inactive | HEK293 MPD ctr inactive
O=C(c1ccc(Cl)cc1)N1CCN(S(=O)(=O)/C=C/c2ccccc2)CC1	none (no result: CHT allo act, CHT block)
CCCCN1CCc2c1nc1ccc(Br)cc1c2N	CHT block -5.6 | CHT block conf 51% | HEK293 MPD ctr inactive
Fc1ccc(-c2nc3c(-c4ccccc4)cnn3cc2CCN2CCOCC2)cc1	CHT block -10 | CHT block conf 22% | HEK293 MPD ctr inactive
O=S(=O)(Nc1nc2ccccc2nc1Nc1cccc(S(=O)(=O)N2CCCCC2)c1)c1ccccc1	CHT block -7.4 | CHT block conf 53% | HEK293 MPD ctr inactive
Cc1ccc(C(=O)NCC(c2ccco2)N2CCc3ccccc3C2)cc1 (centres undefined)	none
O=[N+]([O-])c1c(Nc2cccc(O)c2)cc(Cl)c2nonc12	CHT block -7.4 | CHT block conf 28% | HEK293 MPD ctr inactive
CCOC(=O)[C@H]1[C@H]2COc3ccc(Br)cc3[C@@H]2N2C(=O)CN(Cc3ccco3)C(=O)[C@@]12C	none (no result: CHT allo act, CHT block)
O=C(c1ccco1)N1CCN(Cc2nnc(-c3cccc(Cl)c3)o2)CC1	none
CCCC[C@H](CN[C@@H](CNC)[C@H](C)CC)NCCC12CCC(CC1)C2	none
Cc1ccc(S(=O)(=O)Oc2ccccc2/C=C2/SC(=O)NC2=O)cc1	CHT block -6 | CHT block conf 57% | HEK293 MPD ctr inactive
O=C(C1COc2ccccc2O1)N1CCN(c2ccc(C(F)(F)F)cn2)CC1 (centres undefined)	none (no result: CHT allo act, CHT block)
Cc1coc2cc3oc(=O)c(CCC(=O)NCCN4CCOCC4)c(C)c3cc12	none
c1ccc(C[C@H]2CN=C(Nc3ccccc3)N2CCC2CCCC2)cc1	CHT block -6.8 | CHT block conf 56% | HEK293 MPD ctr inactive
O=C(c1ccc(Cl)c(S(=O)(=O)N2CCOCC2)c1)N1CCc2ccccc2C1	none (no result: CHT allo act, CHT block)
CC1CCCC(NC(=O)c2ccc(CNc3c(N4CCCC4)c(=O)c3=O)cc2)C1C (centres undefined)	CHT block -13 | CHT block conf 0.2% | HEK293 MPD ctr inactive
CC1(C)CCC[C@@]2(C)CC=C(C(=O)O)[C@@H]3C[C@]312	none
Cc1ccc(NS(=O)(=O)c2cc(Br)cnc2N)c(Cl)c1	none
S=c1[nH]c2cc(Cl)ccc2s1	CHT block -5 | CHT block conf 54% | HEK293 MPD ctr inactive
CCOCCCn1c(=NC(C)=O)c(C#N)cc2c(=O)n3ccccc3nc21	none
Nc1ncc(Br)cc1S(=O)(=O)Nc1cc(C(F)(F)F)cc(C(F)(F)F)c1	CHT block -12 | CHT block conf 29% | HEK293 MPD ctr inactive
COC(=O)Cc1coc2cc(OC)ccc12	none (no result: CHT allo act, CHT block)
Cn1c(=O)[nH]c(=O)c2c1nc(N1CCCCC1)n2CCCSc1nnnn1-c1ccccc1	none
Cn1ccnc1Sc1ccc(C=O)cc1[N+](=O)[O-]	CHT block -6.3 | CHT block conf inactive | HEK293 MPD ctr inactive
O=C(Cc1c(F)cccc1Cl)N1CCN(S(=O)(=O)c2cccc(F)c2)CC1	none
CC(CSc1nc2ccccc2s1)Cn1c(N2CCCC2)nc2c1c(=O)[nH]c(=O)n2C (centres undefined)	none
Cc1ccc(NC(=O)COC(=O)C2CSC3(C)CCC(=O)N23)cc1S(=O)(=O)N1CCOCC1 (centres undefined)	CHT block -7.3 | CHT block conf inactive | HEK293 MPD ctr inactive
CCCOc1ccc2ccccc2c1/C=C1\SC(=O)NC1=O	CHT block -6.4 | CHT block conf inactive | HEK293 MPD ctr inactive
N#CC(C(=O)OC1CCCCC1)c1nc2ccccc2nc1N1CCOCC1 (centres undefined)	none
COc1cc(C(=O)Nc2ccc(C#N)cc2)c([N+](=O)[O-])cc1OC	none
CCCc1nnc(NC(=O)COC(=O)c2cc(C)nc3ccccc23)s1	none
O=C(CCc1ccccc1O)NC1CCCc2ccccc21 (centres undefined)	CHT block -6.2 | CHT block conf inactive | HEK293 MPD ctr inactive
CCOC(=O)c1oc2nc(CC(C)C)c3c(c2c1N)CCCC3	CHT block -11 | CHT block conf 13% | HEK293 MPD ctr inactive
Cc1ccc(/C=N/n2c(C)nnc2C)cc1	none
O=C(CCc1ccccc1)c1c(O)cc(O)cc1O	CHT block -7.9 | CHT block conf 40% | HEK293 MPD ctr inactive
COc1ccccc1NC(=O)C(C)OC(=O)/C(=C/c1ccccc1)NC(C)=O (centres undefined)	none
Cn1c(=O)c(C(=O)N2CCc3ccccc32)cc2cccnc21	none
OC1CCCN(c2c3c(nc4cc(-c5cccc(F)c5)nn24)CCCC3)C1 (centres undefined)	CHT block -5.2 | CHT block conf inactive | HEK293 MPD ctr inactive
CC1(C)CC(NC(=O)c2cccc(S(=O)(=O)N(Cc3ccccc3)c3ccccc3)c2)CC(C)(C)N1	none
